Screens (PubChem BioAssay)
An excerpt weighted towards active compounds, which were near 4.9% of everything screened.
NPY-Y1 PAM-ag – potentiates or activates human NPY-Y1 receptor; P25929; NPY-Y1 expressing cells, potentiator/agonist activation; activation, % at 3.6 µM; 0.37% of 220,000 active; AID 1304; in the data active = activation above about 33%, passing the limit was not always enough;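 note: cells stimulated with NPY at EC10 then isoproterenol at EC100; 0% = low agonist plus stimulus and 100% = saturating agonist plus stimulus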
NPY2 pot ag – potentiators or agonists of human neuropeptide Y receptor Y2; P49146; cells expressing NPY-Y2, potentiator/agonist read-out; activation, % at 3.6 µM; 0.45% of 220,000 active; AID 1359; in the data active = activation above about 27%;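 note: cells stimulated with NPY near EC25 plus isoproterenol at EC100; 0% = vehicle plus submaximal agonist and 100% = vehicle plus saturating agonist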
Target sequence (P49146 whole entry, looked up): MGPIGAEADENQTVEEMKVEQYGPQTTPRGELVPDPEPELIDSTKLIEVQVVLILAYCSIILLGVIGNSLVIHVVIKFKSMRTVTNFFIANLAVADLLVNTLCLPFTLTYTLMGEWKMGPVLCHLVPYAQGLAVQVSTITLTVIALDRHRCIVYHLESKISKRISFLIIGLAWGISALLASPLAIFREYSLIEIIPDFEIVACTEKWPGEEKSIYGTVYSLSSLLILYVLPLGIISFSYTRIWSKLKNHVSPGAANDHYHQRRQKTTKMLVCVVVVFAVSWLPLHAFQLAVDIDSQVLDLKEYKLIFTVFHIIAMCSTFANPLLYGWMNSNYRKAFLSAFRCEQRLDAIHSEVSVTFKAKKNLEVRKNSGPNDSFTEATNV
WT yeast gro inh – growth inhibition of WT yeast, mitochondrial fusion screen; mitochondrial fusion phenotypic screen, WT strain; 2.1% of 190,000 active; inhibition, % at 10 µM; in the data active = inhibition above about 58%; tested in S. cerevisiae
NPY Y1 blocker – blocks the human neuropeptide Y Y1 receptor; 1% of 200,000 active; AID 1040; inhibition, % at 3.6 µM; HEK293-CNG Y1 cells, membrane potential fluorescence; NPY at EC95, then isoproterenol; P25929;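 active = inhibition above the campaign mean inhibition of all tested compounds plus 3 SD, cut at about 20% in these data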;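 note: 0% = DMSO wells given NPY plus isoproterenol and 100% = isoproterenol alone without NPY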
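Test system – HEK293 Y1/CNG channel cell line · Also added – NPY agonist 25 nM, then isoproterenol 1 µM plus Ro 20-1724 25 µM · Compound dosing – one concentration, 3.6 µM, in 0.4% DMSO · Schedule – compound incubation 1 h at room temperature, readout 45 min post-stimulation · Technique – fluorescence, membrane potential probe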
NPY Y2 blocker – blocks the human neuropeptide Y Y2 receptor. inhibition, % at 2.7 µM. 0.99% of 140,000 active. P49146. NPY-Y2 expressing cells, antagonist mode; in the data active = inhibition above about 17%;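 note: 0% = vehicle with agonist challenge and 100% = reference antagonist with challenge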
RAM inhibit – blocks the yeast RAM network. S. cerevisiae dse1pr::URA3 reporter, 5-FOA growth OD615, 2 d; analog-sensitive cbk1-as2 kinase mutant strain. AID 868. 1.8% of 190,000 active. inhibition, % at 50 µM;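 active = inhibition above a set limit, 3 SD over mean compound inhibition, cut at about 8.4% in these data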;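 note: 0% = DMSO-only wells with no growth and 100% = 10 µM 1-NA-PP1 full growth; inhibition rescues growth on 5-FOA so higher OD means more RAM inhibition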
Starred values were filed as active, the others as inactive.

For Cc1ccc(F)cc1NC(=O)Cc1ncc(C(F)(F)F)cc1Cl the results were NPY-Y1 PAM-ag -15, NPY2 pot ag 1, WT yeast gro inh 5, NPY Y1 blocker 5, NPY Y2 blocker 4 and RAM inhibit 5.
Screening CCOC(=O)C1=C(C)N=C2SC(C(=O)OC)=CC(=O)N2C1c1ccc(OC)cc1 (configuration not stated) returned NPY-Y1 PAM-ag -9, NPY2 pot ag -11, WT yeast gro inh 84*, NPY Y1 blocker -2 and RAM inhibit 3.
`Cc1ccc(SCCNC(=S)Nc2cc(C)cc(C)c2)cc1` gave NPY-Y1 PAM-ag 9, NPY2 pot ag -15, WT yeast gro inh 76*, NPY Y1 blocker -2, NPY Y2 blocker 7 and RAM inhibit 5.
`CCOC(=O)Nc1nc(-c2ccccc2)c(C(=O)c2ccc(Cl)cc2)s1` gave NPY-Y1 PAM-ag -37, NPY2 pot ag -48, WT yeast gro inh 59*, NPY Y1 blocker 40*, NPY Y2 blocker 20* and RAM inhibit 1.
`Cc1cc(C)c2nc(/N=C(\N)NC(=O)Nc3ccccc3)nc(C)c2c1` gave NPY-Y1 PAM-ag -8, NPY2 pot ag -8, WT yeast gro inh 58*, NPY Y1 blocker 7, NPY Y2 blocker 12 and RAM inhibit 1.
Screening CN(C)CCNC(=O)NC1CCCCC1 returned NPY-Y1 PAM-ag 10, NPY2 pot ag 25, WT yeast gro inh 3, NPY Y1 blocker -1, NPY Y2 blocker 0 and RAM inhibit 1.
O=C(O)c1ccc(Oc2ccc(C(F)(F)F)cn2)cc1 was read as NPY-Y1 PAM-ag -16, NPY2 pot ag 7, WT yeast gro inh -9, NPY Y1 blocker -3 and RAM inhibit 2.
For CCN1C(=O)/C(=C\N2CCCCCC2)SC1=S the results were NPY-Y1 PAM-ag 10, NPY2 pot ag -4, WT yeast gro inh 55, NPY Y1 blocker -9, NPY Y2 blocker 4 and RAM inhibit 1.
Oc1nc(Nc2cccc(Cl)c2)sc1/C=C1\C=Nc2ccccc21 was read as NPY-Y1 PAM-ag -6, NPY2 pot ag -15, WT yeast gro inh 79*, NPY Y1 blocker 4, NPY Y2 blocker 8 and RAM inhibit 3.
For CN(c1ccccc1)S(=O)(=O)c1cccc(C(=O)OCC(=O)NCc2ccc3c(c2)OCO3)c1 the results were NPY-Y1 PAM-ag 2, NPY2 pot ag -2, WT yeast gro inh 0, NPY Y1 blocker 2, NPY Y2 blocker 4 and RAM inhibit 10*.
Screening O=C(/C=C/c1ccc(Cl)cc1)N1CCN(c2ccc(Cl)cc2[N+](=O)[O-])CC1 returned NPY-Y1 PAM-ag -15, NPY2 pot ag -4, WT yeast gro inh 60, NPY Y1 blocker 21*, NPY Y2 blocker 8 and RAM inhibit 4.
CC(=O)N1Cc2ccccc2CC1C(=O)N1CCN(c2ccccc2)CC1 (configuration not stated) was read as NPY-Y1 PAM-ag 9, NPY2 pot ag -18, NPY Y1 blocker -2 and RAM inhibit 1.
For CNC(=S)NNC(=O)c1sccc1OCc1ccc(Cl)cc1Cl the results were NPY-Y1 PAM-ag 7, NPY2 pot ag 12, WT yeast gro inh 12, NPY Y1 blocker 0, NPY Y2 blocker 2 and RAM inhibit 2.
`O=C(CNc1ccc(C(F)(F)F)cc1[N+](=O)[O-])OCC(=O)c1ccccc1` gave NPY-Y1 PAM-ag -19, NPY2 pot ag -7, WT yeast gro inh 22, NPY Y1 blocker 3, NPY Y2 blocker 7 and RAM inhibit 11*.
`CC1=CC2=NC(=O)/C(=C\c3cccn3CCOc3cccc(C)c3)C(=N)N2O1` gave NPY-Y1 PAM-ag -16, NPY2 pot ag -8, WT yeast gro inh 38, NPY Y1 blocker -1, NPY Y2 blocker 1 and RAM inhibit 9.3*.
O=S(=O)(N1CCCCC1)N1CCN(c2cc(Cl)ccc2Cl)CC1 was read as NPY-Y1 PAM-ag 10, NPY2 pot ag -6, WT yeast gro inh 74*, NPY Y1 blocker 13 and RAM inhibit 5.
`Cc1nnc(SC(C)C(=O)Nc2ncc(Cl)cc2Cl)n1Cc1ccccc1` (configuration not stated) gave NPY-Y1 PAM-ag 10, NPY2 pot ag -9, WT yeast gro inh 17, NPY Y1 blocker -1, NPY Y2 blocker 1 and RAM inhibit 0.
For O=C(c1csc(Nc2cccc3ccccc23)n1)N1CCCC1 the results were NPY-Y1 PAM-ag 13 and NPY2 pot ag -13.
